Consider three molecules from publication PMC5193105 (Proteins, 2016).

In one experiment the target is wildtype hPFKFB2 (Homo sapiens, UniProt O60825). The experiment can be described thus: 2-kinase inhibition assay. The note with it: wild-type; for Ki: Citrate Kis. The format is biochemical. In a few lines: (§1)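 His-tagged enzyme was expressed in E. coli BL21 C41(DE3) and purified by Ni-NTA then SP Sepharose. Step 1 used 130 nM enzyme in 20 mM TES pH 8.0, 1 mM DTT, 2 mM MgCl2 and 0.5% tween, with varied citrate, ATP and Fru-6-P (fixed substrate 250 μM), for 10 min at 25°C. Reactions were KOH-stopped and neutralized. Fru-2,6-P2 was read by PPi-PFK/aldolase/TPI/[…] coupling as A340 over 30 min. Constants came from non-linear regression.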
Sequence of wildtype hPFKFB2 (O60825 whole entry): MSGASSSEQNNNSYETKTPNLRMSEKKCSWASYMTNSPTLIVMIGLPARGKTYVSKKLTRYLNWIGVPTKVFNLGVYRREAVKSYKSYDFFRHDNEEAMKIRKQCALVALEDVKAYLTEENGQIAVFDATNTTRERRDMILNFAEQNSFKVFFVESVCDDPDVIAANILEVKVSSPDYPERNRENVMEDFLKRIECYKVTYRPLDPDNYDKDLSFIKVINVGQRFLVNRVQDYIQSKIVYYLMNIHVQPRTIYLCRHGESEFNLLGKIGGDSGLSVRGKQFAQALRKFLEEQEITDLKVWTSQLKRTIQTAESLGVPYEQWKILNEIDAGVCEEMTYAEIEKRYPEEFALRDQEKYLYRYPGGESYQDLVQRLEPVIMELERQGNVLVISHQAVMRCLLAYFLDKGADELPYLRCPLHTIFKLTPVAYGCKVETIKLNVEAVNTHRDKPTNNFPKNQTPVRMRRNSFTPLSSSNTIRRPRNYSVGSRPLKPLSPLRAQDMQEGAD

The next experiment concerns the target hPFKFB2 Y428A mutant (Homo sapiens, UniProt O60825, Y428A). The experiment can be described thus: 2-kinase inhibition assay. The experiment is classed as biochemical. The conditions noted are these: for Ki: Citrate Kis. In a few lines: as §1
Where [1] appears, read: variable substrate ATP, fixed substrate F6P 250μM.
The mark [2] stands for this setting: Y428A, variable substrate ATP, fixed substrate F6P 250μM.

Molecules are shown by their SMILES.

Sequence of hPFKFB2 Y428A mutant (O60825 whole entry Y428A): as the sequence (O60825 whole entry) above, with Y428A counted along it

In the case of `Nc1ncnc2c1ncn2[C@@H]1O[C@H](COP(=O)(O)OP(=O)(O)OP(=O)(O)O)[C@@H](O)[C@H]1O` [ATP], the values for the KmATP at wildtype hPFKFB2 and on hPFKFB2 Y428A mutant (Y428A) were 38.8 ± 5.3 µM and 40.7 ± 4.2 µM, respectively.
Consider `O=C(O)CC(O)(CC(=O)O)C(=O)O` [Citrate], for which the Ki (as a rule, a dissociation constant, usually derived from enzyme kinetics or from competition with a known ligand) stood at 50.2 µM at wildtype hPFKFB2 (setting [1]); 80.3 ± 6.5 µM at wildtype hPFKFB2 (variable substrate F6P, fixed substrate ATP 250μM); 2.43 ± 1 µM on hPFKFB2 Y428A mutant (setting [2]); 67.3 ± 4.2 µM on hPFKFB2 Y428A mutant (Y428A, variable substrate F6P, fixed substrate ATP 250μM). The figures for the “Citrate Kii” value on wildtype hPFKFB2 (setting [1]) and at hPFKFB2 Y428A mutant (setting [2]) were 58.75 ± 9.9 µM and 3.05 ± 1.4 µM, respectively. The “inhibition mechanism (in words)” value is given as “non-competitive inhibitor” against wildtype hPFKFB2 (versus ATP) and “competitive inhibitor” at wildtype hPFKFB2 (versus F6P). Moreover, the “increase in affinity for the inhibitor, Y428A versus wild-type” value on hPFKFB2 Y428A mutant (Kis with ATP as variable substrate, from 50.2 μM to 2.4 μM) came out at 20 fold.
Consider `O=C(CO)[C@@H](O)[C@H](O)[C@H](O)COP(=O)(O)O` [F6P, fructose-6-phosphate], for which the KmF6P at wildtype hPFKFB2 was 80.3 ± 7.6 µM; at hPFKFB2 Y428A mutant (Y428A), 13.8 ± 4.3 µM. Further, at hPFKFB2 Y428A mutant (from Km values), the “increase in affinity for Fru-6-P, Y428A versus wild-type” value is 6 fold.
